In PubChem BioAssay AID588791 (Southern Research Specialized Biocontainment Screening …, 2011):
Calls of active or inactive are those of the source.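 How the source made its calls: active means virus titer falling by more than one log, over tenfold fewer virus than untreated infected wells; inactive means the rest.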

Tested on: HEp-2 cells, RSV plaque reduction, virus titer
Assay: RSV yield reduction in HEp-2 cells – cell-based, set 5, orthogonal assay for RSV inhibitor project, late-stage follow-up (AID 588791)
Details: stronger effect = lower value
How it was run: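 System: RSV Long-infected HEp-2 cells; times: compound exposure 48 h at 37 °C after infection; compound dosing: 0.5% DMSO final; also added: RSV Long strain at MOI 0.1, 2 h adsorption; measured by: plaque titration of harvested supernatants on fresh HEp-2, neutral red; buffer or medium: Avicel overlay, plaque stage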

Structure (SMILES)	log virus titer change (at 10 µM)	log virus titer change (titer change, at 2.5 µM)	log virus titer change (titer change, at 5 µM)
CC(C)c1ccc(Cn2c(=O)n(Cc3ccc(C(=O)NCC4COC4)cc3)c(=O)c3ncccc32)cc1	0.144 (inactive)	0.21	0.267
CC(C)c1ccc(Cn2c(=O)n(Cc3ccc(C(=O)NCC4COC4)cc3)c(=O)c3cccnc32)cc1	-2.72	0.155	-0.572
CC(C)c1ccc(Cn2c(=O)n(Cc3ccc(C(=O)NCC4COC4)cc3)c(=O)c3ccccc32)cc1	-5.75	-3.06	-5.75
CC(C)(C)c1ccc(Cn2c(=O)n(Cc3ccc(C(=O)NCC4COC4)cc3)c(=O)c3ccccc32)cc1	-3.4	0.138	-1.13
